High-throughput results (PubChem BioAssay)
Jurkat viability = cytotoxicity toward Jurkat T cells, primary screen, cytotoxicity control, cell-based, Jurkat E6.1, 60K MLSMR library. Jurkat E6.1 viability, ATP luminescence, 48 h. inhibition, % at 4 µM. 56,000 compounds, 1.2% hits;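 active = inhibition above the mean inhibition of all tested compounds plus 3 SD, cut at about 28% in these data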
H69AR growth 86K = proliferation blockers of H69AR lung cancer cells, primary screen, cell-based, human, 86K library; 85,000 compounds, 6% hits; H69AR lung tumor viability, ATP luminescence, 72 h; active compounds read low; viability, % at 10 µM; AID 598, 2007;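 active = viability at or below 40%; inactive = viability above 40%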;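 also: multidrug resistant small cell line overexpressing MRP-1 efflux transporter; 100% = mean luminescence of untreated control wells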
Lung fibro prol = antiproliferative effect on LL 47 fibroblasts – human, LL 47 cells, CellTiter-Glo luminescence, primary screen | LL 47 human lung fibroblast viability, ATP luminescence; active compounds read low | viability, % at 10 µM | 85,000 compounds, 1.1% hits;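 active = viability at or below 50% in the single dose screen; inactive = viability above 50%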;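 also: compound exposure lasted 72 h before the ATP readout; 100% = median luminescence of untreated cell-only wells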
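Material: Human LL 47 lung fibroblast cells | Input: 1,150 cells/well | Buffer or medium: IMEM plus 15% FBS | Compound dosing: 0.1% DMSO in all compound wells | Times: Overnight cell rest, 72 h compound treatment at 37 °C | Signal: CellTiter-Glo luminescence measuring cellular ATP | Measure: % viability versus median cells-only luminescence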
HUVEC inhibit = inhibitors of HUVEC proliferation, primary screen, cell-based, 384-well; CellTiter-Glo luminescence, 72 h; active compounds read low; viability, % at 10 µM (by protocol); 86,000 compounds, 1.1% hits; AID 648, 2007;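 active = viability at or below 30%; inactive = viability above 30%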;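 also: 100% = median luminescence of DMSO-only cell control wells on each plate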
* marks the source's active call; other numbers are inactive results; . = no result given. Hits are enriched below; roughly 6.4% of the tested compounds scored in any of these assays.

SMILES	Jurkat viability	H69AR growth 86K	Lung fibro prol	HUVEC inhibit
CC(C)c1nc(SCc2c(F)cccc2Cl)c2c(=O)n(C)c(=O)n(C)c2n1	-8.1	38.3*	82.5	56.3
c1ccc(CNc2ncnc3c2cnn3-c2ccccc2)cc1	85.1*	25.9*	70.3	59.7
N#Cc1c(N)nc(SCC(=O)NC2CCCCC2)c(C#N)c1-c1ccc(Cl)cc1	-1.2	36.2*	65.8	66.1
O=C(NCc1ccco1)c1ccc(Cn2c(=O)c3ccccc3n(Cc3ccc(Cl)cc3)c2=O)cc1	.	22.7*	69.5	70.0
Cc1ccc(-n2ncc3c(=O)[nH]c(SC(C)C)nc32)cc1	4.2	78.5	93.7	96.7
N#Cc1c(N2CCN(C(=O)c3ccccc3)CC2)nc(-c2ccccc2)c2c1CCCC2	.	14.5*	91.3	69.0
C=CCc1ccc(OCC(O)COc2ccc(CC=C)cc2OC)c(OC)c1	.	34.6*	99.5	85.2
O=C(Cc1ccc(Cl)cc1)Nc1ccc(N2CCCC2)cc1	.	112.8	100.7	108.8
Cc1ccc(C2NC(=O)NC(O)(C(F)(F)F)C2C(=O)c2cccs2)o1 (configuration not stated)	-4.0	103.8	98.4	16.9*
CCOC(=O)N1CCC(Nc2c(-c3ccc(C)c(C)c3)c(=O)c2=O)CC1	4.0	33.5*	100.3	93.6
CCn1cc(S(=O)(=O)CC(=O)N2CCc3ccccc32)c2ccccc21	2.3	91.4	90.3	90.2
COC(=O)c1ccc(C)c(NS(=O)(=O)c2ccc3c(c2)OCCO3)c1	91.6*	29.6*	59.9	46.8
O=C(OC(C(=O)NC1CCCC1)c1ccncc1)C1=Cc2ccccc2OC1 (configuration not stated)	.	81.6	104.5	94.8
O=C(NCc1ccco1)C(c1ccc(F)cc1)N(CC1CCCO1)C(=O)Cn1nnc2ccccc21 (configuration not stated)	-4.8	103.2	105.3	98.5
CCOC(=O)c1cnn(-c2sc(C(=O)OCC)c(C)c2C(=O)OCC)c1N	2.0	24.0*	101.2	58.8
CCC(c1nnnn1CCc1ccccc1)N(Cc1ccco1)Cc1cc2cc(C)cc(C)c2[nH]c1=O (configuration not stated)	8.3	26.1*	83.0	81.9
CC(NC(=O)NC1CCCCC1)C(c1cccs1)N1CCN(c2ccccc2)CC1 (configuration not stated)	.	78.4	90.4	75.2
COc1ccc(OC)c(C(c2nnnn2Cc2ccccc2)N2CCN(C3CCCCC3)CC2)c1 (configuration not stated)	10.1	.	.	.
CCc1ccccc1N(CC(=O)N1CCN(c2ccccc2)CC1)S(C)(=O)=O	-13.0	99.2	95.8	106.9
COc1ccc(CCn2c(-c3ccco3)nc3oc4ccccc4c(=O)c3c2=O)cc1	1.8	.	101.1	74.3
O=C(O)C(=O)/C(=C\c1ccccc1)c1ccc2ccccc2n1	.	92.7	99.0	74.9
O=C(Nc1ccc(SC(F)F)cc1)c1cccc2nc3ccccc3nc12	.	10.5*	39.4*	25.5*
CCCc1cc(C(=O)Nc2cc(Br)ccc2O)no1	46.3*	52.5	96.5	96.9
COc1ccc(CCC(=O)N2CCN(C3CCCCC3)CC2)cc1	-0.6	91.0	17.0*	95.0
COc1ccc(-c2cc(C(=O)Nc3c(C)nn(Cc4ccccc4Cl)c3C)no2)cc1OC	1.1	19.5*	80.6	46.9
SMILES	Jurkat viability	H69AR growth 86K	Lung fibro prol	HUVEC inhibit
CC(C)c1nc2ccc(NC(=O)C3CCCCC3)cc2[nH]1	.	88.1	115.2	86.8
COc1ccc(C(c2nnnn2C(C)(C)C)N2CCN(c3nc4ccccc4s3)CC2)cc1 (configuration not stated)	-1.1	82.9	99.9	95.7
CCOC(=O)c1cc2c(C(F)(F)F)cc(-c3cccnc3)nc2o1	8.1	99.2	103.1	90.1
N#CC1=C(N)OC(c2ccccc2)=C(C#N)C1c1ccc2c(c1)OCO2 (configuration not stated)	1.3	97.5	93.7	94.7
Cc1cc(C)nc(SC2=CS(=O)(=O)c3ccccc32)n1	11.9	5.8*	58.1	93.6
COc1ccc(C2=CSC(/N=C/c3ccc(F)cc3)=NN2)cc1	.	87.0	95.1	104.7
CN(c1ccccc1)S(=O)(=O)c1ccc(C(=O)Nc2nnc(-c3ccc(F)cc3)o2)cc1	-6.5	34.1*	70.9	2.0*
CCN(CC)c1ccc2cc(-c3nc4ccccc4[nH]3)c(=O)oc2c1	4.0	1.4*	26.2*	37.5
Cc1cc2c(=O)n(Cc3ccco3)c(SCC(=O)N3CCCc4ccccc43)nc2s1	0.4	62.3	89.3	78.1
O=C(Cc1ccccc1)Nc1ccc(N2CCN(Cc3ccccc3F)CC2)cc1	.	81.0	92.3	89.4
COc1ccc(C(=O)Oc2c(CN3CCOCC3)cc(Cl)c3cccnc23)cc1	16.1	2.4*	47.0*	82.5
CCCCN(CC)C(=O)Cn1cnc2ccc(S(=O)(=O)N3CCC(C)CC3)cc2c1=O	.	91.6	104.2	99.6
COc1ccc(C2c3c(-c4ccccc4O)n[nH]c3C(=O)N2CCc2ccc(OC)c(OC)c2)cc1 (configuration not stated)	4.1	68.3	90.3	77.9
Cc1ccccc1NC(=O)N(CCc1nc2ccccc2[nH]1)Cc1ccccc1	.	16.5*	98.9	68.0
COc1cc(C2c3c(oc4ccccc4c3=O)C(=O)N2Cc2ccco2)ccc1O (configuration not stated)	.	85.2	95.1	86.0
CC(C)Cn1c(N)c(C(=O)NCC2CCCO2)c2nc3ccccc3nc21 (configuration not stated)	1.5	36.0*	80.3	74.0
Cc1cccnc1Nc1nc(-c2ccc(O)cc2O)cs1	-7.4	8.0*	84.4	13.7*
COc1cccc(NC(=O)CCN2CCN(C)CC2)c1	-3.6	102.8	95.6	87.0
COC(=O)C1CCN(C(=O)COc2cc3sc(C)nc3c3sccc23)CC1	6.2	34.8*	99.2	88.7
Cc1ccccc1-c1nc(-c2ccc(NC(=O)c3ccc4c(c3)OCO4)cc2)no1	.	28.1*	20.4*	38.5
COc1ccc(Cl)cc1N1Cc2ccccc2C1	.	99.8	96.0	89.6
O=C(CCCCn1c(=O)c2ccccc2n(Cc2ccc(F)cc2)c1=O)NCc1ccco1	37.2*	22.4*	70.4	55.8
Cc1ccc2oc3c(c(=O)c2c1)C(c1cccc(Br)c1)N(Cc1ccco1)C3=O (configuration not stated)	-8.3	3.1*	10.5*	55.6
CC1(C)Cc2c(sc3nc(-c4cccs4)n(N)c(=O)c23)CO1	.	35.5*	83.0	83.7
COc1ccc2c(c1)c(CCN1C(=O)c3ccccc3C1=O)cn2C(=O)c1ccco1	1.1	49.8	80.1	26.2*
SMILES	Jurkat viability	H69AR growth 86K	Lung fibro prol	HUVEC inhibit
CCOC(=O)N1CCC(Nc2c(N3CCN(c4cc(Cl)ccc4C)CC3)c(=O)c2=O)CC1	16.5	64.0	89.9	82.4
COc1cc2c3nnc(-c4ccc(F)cc4)c-3cn(Cc3ccccc3)c2cc1OC	.	1.5*	2.7*	1.8*
N#Cc1c(SCC(N)=O)nc2c(c1-c1ccc(OCc3ccccc3)cc1)CCCC2	.	87.1	82.4	91.3
CCC(C(=O)NCc1ccco1)N(C(=O)CNS(=O)(=O)c1ccccc1)c1ccc(OC)cc1 (configuration not stated)	.	105.3	96.2	98.5
CC1CCc2cc(F)ccc2N1C(=O)c1ccc2c(c1)OCO2 (configuration not stated)	0.9	92.5	94.7	107.4
CCc1ccc2[nH]c(=O)c(CN(Cc3nnnn3C3CCCC3)C3CCCCC3)cc2c1	2.4	11.9*	.	70.8
